The test system of experiment [1] is A2058. The experiment is described as follows: Induction of cell cycle arrest in human A2058 cells assessed as accumulation at G1 phase at 0.4 uM after 24 hrs by propidium iodide/RNase staining based flow cytometric analysis (reference value: 48.05 %). In kind it is functional. (In general: In flow cytometry, cells or beads pass a laser one at a time.)
The test system of experiment [2] is A2058. The experiment is described as follows: Induction of cell cycle arrest in human A2058 cells assessed as accumulation at S phase at 0.4 uM after 24 hrs by propidium iodide/RNase staining based flow cytometric analysis (reference value: 30.76 %). It is filed as functional.
The target in the next experiment is CDK3/Cyclin E (Homo sapiens, UniProt Q00526). Put plainly: Inhibition of CDK3/cyclin E1 (unknown origin) using FAM-labeled peptide and ATP as substrate preincubated for 10 mins followed by substrate addition by mobility shift assay. It is filed as protein-complex assay. The gist of the method: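 Mobility shift assay in 50 mM HEPES pH 7.5 with 0.0015% Brij-35. Kinase was added to serially diluted compound in 10% DMSO and held 10 min at room temperature. FAM-labeled peptide and ATP were then added and the mixture incubated at 28 °C for the specified time. Reactions were stopped with EDTA-containing buffer.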

Experiment [3] addresses Cyclin-dependent kinase 2 (Homo sapiens) (UniProt P24941). The experiment is described as follows: Inhibition of CDK2 in human MV4-11 cells assessed as reduction in Rb phosphorylation at Ser807/811 at 0.375 to 6 uM by immunoblot analysis. Particulars: dose 0.375-6 µM, time lower […], time upper 48.0 hrs, TDE = time-dependent effect. In kind it is cell-based. An outline of the steps: (§1)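 MV4-11 cells treated with compound for 24 h or 48 h. Lysates were separated on 8% or 10% SDS-PAGE and transferred to nitrocellulose. Membranes were immunoblotted for phospho-Rb Ser780, phospho-Rb Ser807/811 and total Rb, with β-actin as loading control. Detection used HRP secondary at 1:10,000 and ECL.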
In general terms: In western blotting, separated proteins are transferred to a membrane and probed.

Experiment [4] has the same target. The experiment is described as follows: Inhibition of CDK2 in human MV4-11 cells assessed as reduction in Rb phosphorylation at Ser807/811 after 24 to 48 hrs by immunoblot analysis. It is filed as cell-based. Particulars: dose 0.375-6 µM, time lower […], time upper 48.0 hrs. An outline of the steps:
as §1

The next experiment concerns the target CDK4/Cyclin D3 (Homo sapiens, UniProt P11802). Put plainly: Inhibition of CDK4/cyclin D3 (unknown origin) using FAM-labeled peptide and ATP as substrate preincubated for 10 mins followed by substrate addition by mobility shift assay. It is filed as protein-complex assay.
Experiment [5] has as its system A2058. The experiment is described as follows: Induction of apoptosis in human A2058 cells assessed as viable cells at 1 uM measured after 48 hrs by Annexin V-FITC/propidium iodide staining based flow cytometry (reference value: 94.6 %). It is filed as functional. Particulars: read-out: Activity.
The subject of experiment [6] is A2058. The experiment is described as follows: Induction of apoptosis in human A2058 cells assessed as early apoptotic cells at 0.4 uM measured after 48 hrs by Annexin V-FITC/propidium iodide staining based flow cytometry (reference value: 3.13 %). In kind it is functional.
Experiment [7] addresses Cyclin-dependent kinase 2 (Homo sapiens) (UniProt P24941). Put plainly: Inhibition of CDK2 in human MV4-11 cells assessed as reduction in Rb phosphorylation at Ser780 at 0.375 to 6 uM by immunoblot analysis. It is filed as cell-based. To be noted: dose 0.375-6 µM, time lower […], time upper 48.0 hrs, TDE = time-dependent effect. The gist of the method: as §1
For experiment [8] the target is unchanged. The experiment is described as follows: Inhibition of CDK2 in human MV4-11 cells assessed as reduction in Rb phosphorylation at Ser780 after 24 to 48 hrs by immunoblot analysis. In kind it is cell-based. To be noted: dose 0.375-6 µM, time lower […], time upper 48.0 hrs. An outline of the steps: as §1
In experiment [9] the test system is A2058. Put plainly: Induction of cell cycle arrest in human A2058 cells assessed as accumulation at G2 phase at 0.4 uM after 24 hrs by propidium iodide/RNase staining based flow cytometric analysis (reference value: 21.19 %). In kind it is functional.
Experiment [10] deals with A2058. Put plainly: Induction of cell cycle arrest in human A2058 cells assessed as accumulation at G2 phase at 0.2 uM after 24 hrs by propidium iodide/RNase staining based flow cytometric analysis (reference value: 21.19 %). It is filed as functional.
For experiment [11], the system named is A2058. The experiment is described as follows: Induction of apoptosis in human A2058 cells assessed as late apoptotic cells at 0.2 uM measured after 48 hrs by Annexin V-FITC/propidium iodide staining based flow cytometry (reference value: 1.85 %). It is filed as functional.
Experiment [12] concerns A2058. Put plainly: Induction of cell cycle arrest in human A2058 cells assessed as accumulation at S phase at 0.2 uM after 24 hrs by propidium iodide/RNase staining based flow cytometric analysis (reference value: 30.76 %). It is filed as functional.

pIC50: −log10 of the molar value.

CDK3/Cyclin E, sequence (P24864 whole entry): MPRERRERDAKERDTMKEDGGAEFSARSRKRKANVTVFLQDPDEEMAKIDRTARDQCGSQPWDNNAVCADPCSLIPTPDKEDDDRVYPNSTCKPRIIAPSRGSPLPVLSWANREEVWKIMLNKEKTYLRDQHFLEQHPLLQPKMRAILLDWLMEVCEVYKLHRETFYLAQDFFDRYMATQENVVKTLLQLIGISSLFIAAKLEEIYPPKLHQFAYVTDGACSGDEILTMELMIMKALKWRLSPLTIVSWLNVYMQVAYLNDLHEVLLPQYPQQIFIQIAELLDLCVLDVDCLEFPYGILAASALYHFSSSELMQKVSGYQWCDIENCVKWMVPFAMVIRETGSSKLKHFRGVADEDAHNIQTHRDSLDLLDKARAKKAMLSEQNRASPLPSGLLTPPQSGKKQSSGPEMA
CDK3/Cyclin E, sequence (Q00526 whole entry): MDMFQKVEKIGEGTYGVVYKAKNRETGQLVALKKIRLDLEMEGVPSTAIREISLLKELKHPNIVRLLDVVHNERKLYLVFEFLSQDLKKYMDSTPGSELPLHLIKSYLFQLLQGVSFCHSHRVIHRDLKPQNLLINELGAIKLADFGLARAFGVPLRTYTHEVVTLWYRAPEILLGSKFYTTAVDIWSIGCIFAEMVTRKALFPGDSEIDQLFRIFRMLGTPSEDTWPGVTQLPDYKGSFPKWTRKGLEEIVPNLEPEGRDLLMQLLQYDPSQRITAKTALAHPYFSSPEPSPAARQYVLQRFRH
CDK4/Cyclin D3, sequence (P11802 whole entry): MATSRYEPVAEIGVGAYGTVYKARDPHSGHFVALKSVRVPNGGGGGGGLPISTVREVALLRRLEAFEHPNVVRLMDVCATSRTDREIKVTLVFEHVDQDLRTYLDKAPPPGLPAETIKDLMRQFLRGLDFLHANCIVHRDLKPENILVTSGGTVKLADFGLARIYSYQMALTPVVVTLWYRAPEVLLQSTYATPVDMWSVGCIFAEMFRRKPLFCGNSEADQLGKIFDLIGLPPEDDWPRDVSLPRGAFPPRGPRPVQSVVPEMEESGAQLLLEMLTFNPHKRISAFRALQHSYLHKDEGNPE
CDK4/Cyclin D3, sequence (P30281 whole entry, further chain): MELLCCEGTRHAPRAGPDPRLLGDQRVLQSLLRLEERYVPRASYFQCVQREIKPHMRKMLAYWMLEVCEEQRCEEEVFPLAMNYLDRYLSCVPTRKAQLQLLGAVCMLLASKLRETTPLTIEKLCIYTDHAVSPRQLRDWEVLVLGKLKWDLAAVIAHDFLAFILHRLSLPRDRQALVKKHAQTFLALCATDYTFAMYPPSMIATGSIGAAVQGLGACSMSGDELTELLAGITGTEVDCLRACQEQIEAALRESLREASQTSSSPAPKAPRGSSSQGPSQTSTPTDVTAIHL

In the case of `NC(=O)c1ccc(-c2ccc(F)c(C(=O)Nc3c[nH]nc3C(=O)Nc3ccc(F)cc3)c2F)cn1`, the Activity in the experiment with A2058 [1] is on record as 48.05%; with A2058 [2] it was 39.82%; in the experiment with A2058 [6], 21.7%; with A2058 [9], 41.44%; with A2058 [10] it was 21.76%; in the experiment with A2058 [11] it was 4.75%. The Activity with A2058 [12] stood at 41.35%. The values for the pIC50 on CDK3/Cyclin E and at CDK4/Cyclin D3 were 6.95 and 5.46, respectively. The inhibition entry is “Tde” in experiment [3], “Dose-dependent effect” in experiment [4], “Tde” in experiment [7] and “Dose-dependent effect” in experiment [8]. Moreover, in the experiment with A2058 [5], the viability at 1 µM stood at 23.7%.

For the origin of these results see ChEMBL document CHEMBL4732230, “Design, synthesis, and biological evaluation of 4-benzoylamino-1H-pyrazole-3-carboxamide derivatives as potent CDK2 inhibitors” (Eur J Med Chem, 2021).
